ChEMBL document CHEMBL1938233, “2-Oxo-N-aryl-1,2,3,4-tetrahydroquinoline-6-sulfonamides as activators of the tumor cell specific M2 isoform of pyruvate kinase” (Bioorg Med Chem Lett, 2011)
Activity calls are given as the source filed them. No cut-off for these calls is given here.

How the values were obtained:
[1] = target: T1, Pyruvate kinase PKM (Homo sapiens, UniProt P14618); assay: Activation of human PKM2 assessed as ATP product formation at 57 uM after 1 hr by luminescent pyruvate-kinase luciferase coupled assay
Procedure, shortened: (§1)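 Luminescent pyruvate kinase–luciferase coupled assay. AC50 is the mean of three separate experiments. Maximum response is % activation at 57 μM compound, normalized as described in the supporting information.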
Target sequence in this assay (P14618 2-531 limits assumed): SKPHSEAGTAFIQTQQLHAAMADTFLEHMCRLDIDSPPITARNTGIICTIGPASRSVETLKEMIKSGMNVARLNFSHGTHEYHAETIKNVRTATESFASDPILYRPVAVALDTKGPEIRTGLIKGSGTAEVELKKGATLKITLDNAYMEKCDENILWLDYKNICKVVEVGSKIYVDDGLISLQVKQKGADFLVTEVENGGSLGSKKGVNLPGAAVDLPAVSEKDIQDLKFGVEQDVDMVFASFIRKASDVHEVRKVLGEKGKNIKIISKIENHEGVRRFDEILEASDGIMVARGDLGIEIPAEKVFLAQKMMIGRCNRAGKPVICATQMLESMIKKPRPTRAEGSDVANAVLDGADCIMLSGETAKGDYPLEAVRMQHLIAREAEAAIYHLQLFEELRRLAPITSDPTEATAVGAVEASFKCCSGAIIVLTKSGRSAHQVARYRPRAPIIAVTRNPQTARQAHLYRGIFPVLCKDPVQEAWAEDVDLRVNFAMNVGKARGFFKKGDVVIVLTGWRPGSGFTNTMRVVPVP

[2] = target: Pyruvate kinase PKLR (Homo sapiens) (UniProt P30613); assay: Activation of PKLR assessed as ATP product formation at 57.5 uM after 1 hr by luminescent pyruvate kinase-luciferase coupled assay
Sequence of Pyruvate kinase PKLR (Homo sapiens) (P30613 whole entry, looked up): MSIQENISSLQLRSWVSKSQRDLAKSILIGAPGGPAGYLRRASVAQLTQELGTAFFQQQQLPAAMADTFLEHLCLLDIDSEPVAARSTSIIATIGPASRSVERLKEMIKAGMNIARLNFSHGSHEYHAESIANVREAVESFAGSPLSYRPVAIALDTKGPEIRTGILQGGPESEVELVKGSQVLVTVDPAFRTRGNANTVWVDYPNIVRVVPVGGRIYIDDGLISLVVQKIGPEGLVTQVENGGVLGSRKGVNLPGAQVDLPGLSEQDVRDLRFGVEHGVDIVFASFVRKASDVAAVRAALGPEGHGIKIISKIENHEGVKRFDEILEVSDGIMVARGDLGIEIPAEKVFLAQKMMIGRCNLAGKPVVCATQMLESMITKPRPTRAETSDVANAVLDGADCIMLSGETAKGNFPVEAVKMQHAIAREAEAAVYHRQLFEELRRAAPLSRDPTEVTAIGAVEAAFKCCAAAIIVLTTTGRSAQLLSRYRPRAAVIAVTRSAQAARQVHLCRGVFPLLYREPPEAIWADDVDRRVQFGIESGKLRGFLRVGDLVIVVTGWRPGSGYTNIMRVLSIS

[3] = Apparent permeability from basolateral to apical side of human Caco2 cells at pH 7.4 after 2 hrs by LC/MS/MS analysis; format: ADME, cell-based; details: Caco-2, pH 7.4
[4] = tested on: Liver microsomes; assay: Half life in human liver microsomes at 2 uM after 2 mins by LC/MS/MS analysis; format: ADME, Microsome
[5] = Apparent permeability from apical to basolateral side of human Caco2 cells at pH 7.4 after 2 hrs by LC/MS/MS analysis; format: ADME, cell-based; details: Caco-2, pH 7.4
[6] = tested on: Liver; assay: Half life in mouse liver microsomes at 2 uM after 2 mins by LC/MS/MS analysis; format: ADME, Microsome
[7] = target: T1, Pyruvate kinase PKM; assay: Activation of human PKM2 assessed as ATP product formation at 57 µM after 1 hr by luminescent pyruvate kinase-luciferase coupled assay
Target sequence in this assay (P14618 2-531 limits assumed): as the sequence (P14618 2-531 limits assumed) above

[8] = tested on: Caco-2; assay: Efflux ratio of permeability from basolateral to apical side over apical to basolateral side in human Caco2 cells at pH 7.4 after 2 hrs by LC/MS/MS analysis; details: caco-2, pH 7.4, 2 h
[9] = target: T1, Pyruvate kinase PKM; assay: Activation of human PKM2 assessed as ATP product formation after 1 hr by luminescent pyruvate kinase-luciferase coupled assay; procedure, shortened: as §1

Row | Structure (SMILES) | Emax [1] | Emax [7] | other results
1 | O=C1CCc2cc(S(=O)(=O)Nc3cccnc3)ccc2N1 | inactive | – | –
2 | C[C@@H](CO)Nc1cc2c(cc1S(=O)(=O)Nc1ccc(F)c(Cl)c1)CCC(=O)N2 | – | 92% | Activity [2]: < 25%; Papp B→A at 2 h [3]: 17.5 ×10⁻⁶ cm/s; t1/2 [4]: 78.8 min; Papp A→B at 2 h [5]: 1.61 ×10⁻⁶ cm/s; t1/2 [6]: 36.3 min; Ratio [8]: 10.91
3 | Cc1ccc(NS(=O)(=O)c2ccc3c(c2)CCC(=O)N3)cc1F | 138% | – | –
4 | Cc1ccc(NS(=O)(=O)c2cc3c(cc2Cl)CCC(=O)N3)cc1C | – | 92% | –
5 | CC(=O)N1CCCc2cc(S(=O)(=O)Nc3ccc(C)c(C)c3)ccc21 | – | 76% | –
6 | Cc1cc(NS(=O)(=O)c2cc3c(cc2F)NC(=O)CC3)ccc1F | – | 92% | –
7 | Cc1ccc(NS(=O)(=O)c2ccc3c(c2)N(C)CCO3)cc1C | – | 81% | –
8 | Cc1ccc(NS(=O)(=O)c2cc(Br)cc3c2NC(=O)CC3)cc1Cl | – | – | Activity [9]: inactive
9 | Cc1ccc(NS(=O)(=O)c2cc3c(cc2N[C@H](C)CO)NC(=O)CC3)cc1C | – | 108% | EC50 [9]: 0.88 µM
10 | Cc1ccc(NS(=O)(=O)c2ccc3ccccc3c2)cc1C | – | 69% | –
11 | O=C1CCc2cc(S(=O)(=O)Nc3ccc4c(c3)CCC4)ccc2N1 | 73% | – | –
12 | O=C1CCc2cc(S(=O)(=O)Nc3ccncc3)ccc2N1 | inactive | – | –
13 | Cc1ccc(NS(=O)(=O)c2ccc3c(c2)CCC(=O)N3)cc1 | 102% | – | –
14 | CC(=O)Nc1ccc(S(=O)(=O)Nc2ccc(C)c(C)c2)cc1 | – | < 40% | –
15 | Cc1ccc(NS(=O)(=O)c2cccc(C(=O)O)c2)cc1C | – | inactive | –
16 | O=C1CCc2cc(S(=O)(=O)Nc3cccc(-c4ccccc4)c3)ccc2N1 | inactive | – | –
17 | Cc1ccccc1NS(=O)(=O)c1ccc2c(c1)CCC(=O)N2 | 94% | – | –
18 | Cc1ccc(NS(=O)(=O)c2ccc3c(c2)oc(=O)n3C)cc1C | – | 95% | –
19 | O=C1CCc2cc(S(=O)(=O)Nc3cccc(F)c3)ccc2N1 | 101% | – | EC50 [9]: 0.79 µM
20 | CC(=O)Nc1cccc(S(=O)(=O)Nc2ccc(C)c(C)c2)c1 | – | 58% | –
21 | Cc1ccc(NS(=O)(=O)c2cc3c(cc2N2CCCC2)NC(=O)CC3)cc1C | – | 123% | –
22 | Cc1ccc(NS(=O)(=O)c2cc(N[C@@H](C)CO)cc3c2NC(=O)CC3)cc1C | – | – | Activity [9]: inactive
23 | Cc1ccc(NS(=O)(=O)c2cc3c(cc2NCCO)NC(=O)CC3)cc1C | – | 132% | –
24 | Cc1ccc(NS(=O)(=O)c2ccc3c(c2)CC(=O)N3)cc1C | – | 57% | –
25 | Cc1ccc(NS(=O)(=O)c2cc3c(cc2Br)CCC(=O)N3)cc1Cl | – | 51% | EC50 [9]: 7.43 µM
26 | Cc1ccc(NS(=O)(=O)c2cc(N[C@@H](C)CO)cc3c2NC(=O)CC3)cc1Cl | – | – | Activity [9]: inactive
27 | O=C1CCc2cc(S(=O)(=O)Nc3ccc(Cl)cc3)ccc2N1 | 106% | – | –
28 | O=C1CCc2cc(S(=O)(=O)Nc3ccc4ccccc4c3)ccc2N1 | 121% | – | –

Row | Structure (SMILES) | Emax [1] | Emax [7] | other results
29 | Cc1ccc(NS(=O)(=O)c2cc3c(cc2N[C@@H](C)CO)NC(=O)CC3)cc1C | – | 116% | EC50 [9]: 0.17 µM
30 | Cc1cc(NS(=O)(=O)c2ccc3c(c2)CCC(=O)N3)ccc1F | 128% | – | –
31 | Cc1ccc(NS(=O)(=O)c2ccc3c(c2)CCCC(=O)N3)cc1C | – | 88% | –
32 | Cc1ccc(NS(=O)(=O)c2cc3c(cc2Cl)NC(=O)CO3)cc1C | – | 80% | –
33 | Cc1ccc(NS(=O)(=O)c2cc3c(cc2NCC(C)(C)O)NC(=O)CC3)cc1C | – | 83% | –
34 | O=C1CCc2cc(S(=O)(=O)Nc3ccccc3F)ccc2N1 | 95% | – | –
35 | Cc1ccc(NS(=O)(=O)c2ccc3c(c2)CCC(C)(C)O3)cc1C | – | 62% | –
36 | Cc1ccc(NS(=O)(=O)c2cc3c(cc2N[C@@H](C)CO)CCC(=O)N3)cc1Cl | – | 54% | –
37 | Cc1ccc(NS(=O)(=O)c2cc3c(cc2N2CCCCC2)NC(=O)CC3)cc1C | – | 47% | –
38 | O=C1CCc2cc(S(=O)(=O)Nc3cccc(Cl)c3)ccc2N1 | 104% | – | EC50 [9]: 0.41 µM
39 | CNc1cc2c(cc1S(=O)(=O)Nc1ccc(C)c(C)c1)CCC(=O)N2 | – | 102% | t1/2 [4]: 19.7 min; t1/2 [6]: 19.1 min
40 | Cc1ccc(NS(=O)(=O)c2cc(Br)cc3c2NC(=O)CC3)cc1C | – | – | Activity [9]: inactive
41 | Cc1ccc(NS(=O)(=O)c2ccc3c(ccn3C)c2)cc1C | – | 47% | EC50 [9]: 19.9 µM
42 | CC(=O)N1CCc2cc(S(=O)(=O)Nc3ccc(C)c(C)c3)ccc21 | – | 96% | –
43 | Cc1ccc(NS(=O)(=O)c2cc3c(cc2Cl)CCC(=O)N3)cc1Cl | – | 109% | –
44 | Cc1ccc(NS(=O)(=O)c2cc3c(cc2F)NC(=O)CC3)cc1C | – | 101% | t1/2 [4]: 16.5 min; t1/2 [6]: 34.3 min
45 | Cc1ccc(NS(=O)(=O)c2cc3c(cc2N2CCC(N(C)C)C2)NC(=O)CC3)cc1C (racemic) | – | inactive | –
46 | Cc1ccc(NS(=O)(=O)c2ccc3c(c2)NC(=O)CO3)cc1C | – | 81% | –
47 | Cc1ccc(NS(=O)(=O)c2cc3c(cc2/C=C/c2ccccc2)NC(=O)CO3)cc1C | – | inactive | –
48 | O=C1CCc2cc(S(=O)(=O)Nc3ccc4c(c3)OCCO4)ccc2N1 | 100% | – | –
49 | Cc1ccc(NS(=O)(=O)c2ccc(N3CCCC3=O)cc2)cc1C | – | 60% | –
50 | Cc1ccc(NS(=O)(=O)c2ccc3c(c2)CC(=O)N3C)cc1C | – | 119% | –
51 | O=C1CCc2cc(S(=O)(=O)Nc3cccc(C(F)(F)F)c3)ccc2N1 | 109% | – | –
52 | Cc1cc(NS(=O)(=O)c2ccc3c(c2)CCC(=O)N3)ccc1Cl | 121% | – | –
53 | Cc1ccc(NS(=O)(=O)c2cc3c(cc2N(C)C)CCC(=O)N3)cc1C | – | 106% | –
54 | Cc1ccc(NS(=O)(=O)c2cc3c(cc2Br)CCC(=O)N3)cc1C | – | 52% | EC50 [9]: 6.6 µM
55 | COc1cccc(Cn2ncc3c4sc([S+](C)[O-])cc4n(C)c3c2=O)c1 (configuration not stated) | – | – | EC50 [9]: 0.073 µM

The next lines start with results.

Row | Emax [1] | Emax [7] | Structure (SMILES) | other results
56 | – | 106% | CCN(CC)c1cc2c(cc1S(=O)(=O)Nc1ccc(C)c(C)c1)CCC(=O)N2 | –
57 | 101% | – | Cc1cccc(NS(=O)(=O)c2ccc3c(c2)CCC(=O)N3)c1 | EC50 [9]: 0.25 µM
58 | 115% | – | COc1cccc(NS(=O)(=O)c2ccc3c(c2)CCC(=O)N3)c1 | –
59 | – | 95% | Cc1cc(NS(=O)(=O)c2cc3c(cc2N[C@@H](C)CO)NC(=O)CC3)ccc1F | –
60 | – | 123% | Cc1ccc(NS(=O)(=O)c2cc3c(cc2NC(C)C)NC(=O)CC3)cc1C | –
61 | 95% | – | O=C1CCc2cc(S(=O)(=O)Nc3ccc(Cl)c(Cl)c3)ccc2N1 | –
62 | 123% | – | O=C1CCc2cc(S(=O)(=O)Nc3ccc(F)c(Cl)c3)ccc2N1 | EC50 [9]: 0.29 µM
63 | – | inactive | Cc1ccc(NS(=O)(=O)c2ccc(F)cc2)cc1C | –
64 | inactive | – | O=C1CCc2cc(S(=O)(=O)Nc3ccc4ncccc4c3)ccc2N1 | –
65 | 84% | – | O=C1CCc2cc(S(=O)(=O)Nc3ccc(F)cc3)ccc2N1 | –
66 | – | 71% | Cc1ccc(NS(=O)(=O)c2cccc(Cl)c2)cc1C | –
67 | – | 111% | Cc1ccc(NS(=O)(=O)c2cc3c(cc2C)NC(=O)CO3)cc1C | –
68 | – | 112% | Cc1ccc(NS(=O)(=O)c2cc3c(cc2F)NC(=O)CC3)cc1Cl | Papp B→A at 2 h [3]: 6.24 ×10⁻⁶ cm/s; t1/2 [4]: 22.9 min; Papp A→B at 2 h [5]: 6.22 ×10⁻⁶ cm/s; t1/2 [6]: 54.1 min; Ratio [8]: 1
69 | – | inactive | Cc1ccc(NS(=O)(=O)c2cc3c(cc2-c2ccccc2)NC(=O)CO3)cc1C | –
70 | – | inactive | Cc1ccc(NS(=O)(=O)c2ccc3[nH]c(=O)[nH]c3c2)cc1C | –
71 | 85% | – | COc1ccc(NS(=O)(=O)c2ccc3c(c2)CCC(=O)N3)cc1 | –
72 | 104% | – | Cc1ccc(NS(=O)(=O)c2ccc3c(c2)CCC(=O)N3)cc1Cl | EC50 [9]: 0.1 µM
73 | – | 93% | Cc1cc(NS(=O)(=O)c2cc3c(cc2F)NC(=O)CC3)ccc1Cl | –
74 | – | 53% | COc1ccc(S(=O)(=O)Nc2ccc(C)c(C)c2)cc1 | –
75 | – | 129% | Cc1ccc(NS(=O)(=O)c2cc3c(cc2N(C)C)NC(=O)CC3)cc1C | t1/2 [4]: 19.4 min; t1/2 [6]: 21.7 min
